What was measured:
[1] = Drug metabolism in bile duct-cannulated Sprague-Dawley rat urine assessed as BMS-572273 metabolite level at 30 mg/kg, po after 12 hrs by LC-MS/MS analysis; type: ADME, organism-based; parameters: dose 30 mg/kg, route oral; details: in vivo
Summary of the method: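 Male bile-duct-cannulated Sprague-Dawley rats (n=3), fasted overnight, received 30 mg/kg by gavage in 0.5% methylcellulose. Urine and bile were collected 0-12 h and pooled by equal percentage weight across animals, then centrifuged. Supernatants were profiled by LC/MS/MS. Bile was also treated with β-glucuronidase in pH 4.8 acetate buffer, 37°C, 16 h.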

[2] = AUC (infinity) in Sprague-Dawley rat at 1 mg/kg, iv; type: ADME, organism-based; parameters: time infinity, dose 1 mg/kg, route intravenous; details: plasma
Summary of the method: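 Male Sprague-Dawley rats (n=3 per route, 0.34-0.35 kg, cannulated), fasted ~18 h pre-dose and 4 h post-dose. Dosing was 1 mg/kg IV bolus in 20% ethanol/saline via the jugular cannula, or 5 mg/kg oral gavage in 0.5% aqueous methylcellulose. Jugular blood was sampled 0-96 h. Plasma was assayed by validated LC/MS/MS (LLOQ 1.00 ng/ml), and AUC(INF) was derived by noncompartmental mixed log-linear trapezoidal analysis.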

[3] = Terminal half life in Sprague-Dawley rat at 1 mg/kg, iv; type: ADME, organism-based; parameters: dose 1 mg/kg, route intravenous; details: in vivo, read-out: beta t1/2 (converted)
Summary of the method: (§1)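 Male Sprague-Dawley rats (n=3 per route, 0.34–0.35 kg) with jugular cannulas, fasted about 18 h before and 4 h after dosing. IV dose of 1 mg/kg in 20% ethanol/saline; oral dose of 5 mg/kg by gavage in 0.5% methylcellulose. Plasma sampled 0–96 h and assayed by LC/MS/MS (LLOQ 1.00 ng/ml). Noncompartmental analysis.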

[4] = Terminal half life in Sprague-Dawley rat at 5 mg/kg, po; type: ADME, organism-based; parameters: dose 5 mg/kg, route oral; details: in vivo, read-out: beta t1/2 (converted); summary of the method: as §1
[5] = Plasma clearance in beagle dog at 1 mg/kg, iv; type: ADME, organism-based, Canis lupus familiaris; parameters: dose 1 mg/kg, route intravenous
Summary of the method: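 Male beagle dogs (n=3), one-way IV/PO crossover with a one-week washout, fasted about 15 h before and 4 h after dosing. IV dose of 1 mg/kg as a saphenous bolus in N,N-dimethylacetamide:propylene glycol:water (1:7:2); PO dose of 5 mg/kg by gavage in 0.5% methylcellulose. Plasma sampled 0–96 h and assayed by LC/MS/MS (LLOQ 1.00 ng/ml). Noncompartmental analysis; CL = dose/AUC(INF) after IV; F from dose-normalized AUC ratio.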

Canis familiaris = test: Terminal volume of distribution in beagle dog at 1 mg/kg, iv; type: ADME, organism-based, Canis lupus familiaris; parameters: dose 1 mg/kg, route intravenous; details: in vivo
Summary of the method: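 Male beagles (n=3, 10.1-12.7 kg), fasted ~15 h pre- and 4 h post-dose, given a 1 mg/kg IV bolus via saphenous vein catheter in N,N-dimethylacetamide:propylene glycol:water (1:7:2). Plasma drawn 0-96 h and assayed by LC/MS/MS. Noncompartmental analysis; Vz = CLp (dose/AUC(INF)) divided by elimination rate constant.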

[6] = Cmax in beagle dog at 5 mg/kg, po; type: ADME, organism-based, Canis lupus familiaris; parameters: dose 5 mg/kg, route oral; details: in vivo
Summary of the method: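 Male beagle dogs (n=3, 10.1-12.7 kg) in a one-way IV/PO crossover with one-week washout, fasted ~15 h pre-dose and 4 h post-dose. Dosing was 1 mg/kg IV bolus into the saphenous vein in DMA:propylene glycol:water (1:7:2), or 5 mg/kg gavage in 0.5% methylcellulose. Blood was sampled 0-96 h. Plasma was assayed by LC/MS/MS (LLOQ 1.00 ng/ml) with noncompartmental analysis; Cmax was observed directly.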

[7] = Tmax in beagle dog at 5 mg/kg, po; type: ADME, organism-based, Canis lupus familiaris; parameters: dose 5 mg/kg, route oral; details: in vivo
Summary of the method: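 Male beagles (n=3, 10.1-12.7 kg) in one-way crossover, one-week washout after IV leg; fasted ~15 h before and 4 h after dosing. Single gavage 5 mg/kg in 0.5% aqueous methylcellulose. Plasma sampled 0-96 h, parent measured by validated LC/MS/MS (1.00-1000 ng/ml). Noncompartmental analysis; Tmax taken from observed data.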

[8] = Tmax in chimpanzee at 1 mg/kg, po; type: ADME, organism-based, Pan troglodytes; parameters: dose 1 mg/kg, route oral; details: in vivo
Summary of the method: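 Two male chimpanzees (58 and 72 kg), fasted overnight, dosed orally at 1 mg/kg as a suspension in 0.5% aqueous methylcellulose/Tang orange juice with 1% Tween 80 (1:1). Plasma sampled 0-96 h, parent measured by validated LC/MS/MS. Tmax taken from observed data by noncompartmental analysis; reported as median (min, max).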

[9] = AUC (infinity) in chimpanzee at 1 mg/kg, po; type: ADME, organism-based, Pan troglodytes; parameters: dose 1 mg/kg, route oral, time infinity; details: plasma
Summary of the method: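 Two fasted male chimpanzees (58, 72 kg) received 1 mg/kg orally as a suspension in 0.5% methylcellulose/orange drink with 1% Tween 80 (1:1). Blood was sampled 0-96 h post-dose. Plasma was assayed by validated LC/MS/MS (LLOQ 1.00 ng/ml). Noncompartmental analysis gave AUC(INF) by the mixed log-linear trapezoidal method, with Cmax observed directly; values are mean (min, max).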

Liver microsome = test: Drug metabolism in human liver microsomes assessed as DPH-123554 metabolite formation at 100 uM after 1 hr in presence of NADPH and ketoconazole; type: ADME
[10] = Protein binding in rat serum after 3 hrs by equilibrium dialysis; type: ADME, cell-free; details: read-out: PB (converted)
Summary of the method: (§2)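 Equilibrium dialysis of serum spiked to final 12.8, 25.6 and 38.5 µM against 134 mM phosphate buffer, pH 7.4, through a 10,000 Da cutoff membrane. Cells rotated at 20 rpm, 37°C, 3 h. Percent unbound taken as buffer concentration divided by serum concentration.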

[11] = Protein binding in dog serum after 3 hrs by equilibrium dialysis; type: ADME, cell-free, Canis lupus familiaris; details: read-out: PB (converted); summary of the method: as §2
[12] = Protein binding in human serum after 3 hrs by equilibrium dialysis; type: ADME, cell-free; details: read-out: PB (converted); summary of the method: as §2
Serum = test: Metabolic stability in rat serum after 3 hrs by equilibrium dialysis; type: ADME, cell-free
Summary of the method: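 Stability assessed in the serum samples from the equilibrium-dialysis setup: compound at final 12.8, 25.6 and 38.5 µM, dialysed against 134 mM phosphate buffer, pH 7.4, at 37°C with rotation at 20 rpm. Samples monitored for degradants over the 3-h incubation.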

[13] = Drug metabolism in cynomolgus monkey cryopreserved hepatocytes assessed as […] at 25 uM after 3 hrs by HPLC analysis; type: ADME, cell-based, Macaca fascicularis, Hepatocyte
[14] = Drug metabolism in mouse hepatocytes assessed as 7-hydroxycoumarin formation at 25 uM after 3 hrs by HPLC analysis; type: ADME, cell-based, Hepatocyte
[15] = Drug metabolism in rat hepatocytes assessed as 7-hydroxycoumarin formation at 25 uM after 3 hrs by HPLC analysis; type: ADME, cell-based, Hepatocyte
[16] = Drug metabolism in mouse hepatocytes assessed as decrease of compound level at 25 uM after 3 hrs by HPLC analysis; type: ADME, cell-based, Hepatocyte; details: read-out: Drug metabolism
[17] = Drug metabolism in beagle dog hepatocytes assessed as decrease of compound level at 25 uM after 3 hrs by HPLC analysis; type: ADME, cell-based, Canis lupus familiaris, Hepatocyte; details: read-out: Drug metabolism
Summary of the method: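 Mouse, rat, dog, monkey and human hepatocytes (trypan blue viability checked) at 1.0×10^6 cells/ml in Krebs-Henseleit buffer were incubated with 25 µM compound, in duplicate. Conditions were 37°C, 95/5 O2/CO2, orbital shaking, 3 h. 7-Ethoxycoumarin and 7-hydroxycoumarin (100 µM) served as positive controls, with a cell-free negative control. Reactions were quenched with ice-cold acetonitrile, then sonicated and centrifuged; supernatants were analysed by LC/MS/MS.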

[18] = Drug metabolism in rat hepatocytes assessed as at 25 uM after 3 hrs by HPLC analysis
[19] = Drug metabolism in mouse hepatocytes assessed as at 25 uM after 3 hrs by HPLC analysis

## COc1ccc(-c2c(C)nn3c(O)nc(C)nc23)c(C)n1
[1]
  Drug metabolism: metabolite_detected

## CC[C@@H](C)Nc1nc(C)nc2c(-c3ccc(OC)nc3C)c(C)nn12 [PEXACERFONT]
[2]
  AUC(0-inf): 2.9 µM·h
[3]
  half-life: 13.5 h
[4]
  half-life: 13.8 h
[5]
  clearance: 11.6 mL/min/kg
Canis familiaris
  Vz: 28.2 L/kg
[6]
  Cmax: 1800 nM
[7]
  Tmax: 0.75 h
[8]
  Tmax: 2 h
[9]
  AUC(0-inf): 13.9 µM·h
Liver microsome
  Drug metabolism: metabolite_not_detected
[10]
  fraction unbound at 3 h: 0.064
[11]
  fraction unbound at 3 h: 0.048
[12]
  fraction unbound at 3 h: 0.039
Serum
  Stability: Stable
[13]
  Drug metabolism: metabolite_detected
[14]
  Drug metabolism: metabolite_detected
[15]
  Drug metabolism: metabolite_detected
[16]
  metabolised at 3 h, 25 µM: 75%
[17]
  metabolised at 3 h, 25 µM: 61%
[18]
  Drug metabolism: metabolite_detected
[19]
  Drug metabolism: metabolite_detected

Source: ChEMBL document CHEMBL3526146, “In vitro and in vivo metabolism and pharmacokinetics of BMS-562086, a potent and orally bioavailable corticotropin-releasing factor-1 receptor antagonist” (Drug Metab Dispos, 2012)
